Measured values from ChEMBL document CHEMBL1671711, “Serum and cerebrospinal fluid levels of colistin in pediatric patients” (Antimicrob Agents Chemother, 2010).

Tests used:
Format in all cases: ADME, organism-based
Design in all cases: route intravenous
[1] = Drug level in pediatric patient cerebrospinal fluid with gram-negative bacterial infection before initiation of 10.4 mg/kg/day, iv administered every 8 hrs for 46 days by LS/MS/MS analysis; conditions: human, in vivo
Procedure, shortened: (§1)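 Trough sampling: blood was drawn immediately before the 20-min IV CMS infusion (every 8 h), and CSF was taken from EVD systems within 1 h before infusion. Samples were stored at −80°C and analysed by LC-MS-MS for colistin, and for CMS via acid hydrolysis with subtraction. CSF was diluted 1:1 with serum. Values are means of two days.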

[2] = Ratio of drug level in cerebrospinal fluid to Serum of pediatric patient with gram-negative bacterial infection at 16 mg/kg/day, iv administered every 8 hrs for 93 days by LS/MS/MS analysis; conditions: human, csf
Procedure, shortened: (§2)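 Percentages are the ratio of mean CSF concentration to mean serum concentration from paired samples. Blood was drawn immediately before and 30 min after the 20-min IV CMS infusion (every 8 h); CSF came from EVD systems concurrently. Both were measured by LC-MS-MS, for colistin directly and for CMS after acid hydrolysis. Pairs were repeated on two days.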

[3] = Ratio of drug level in cerebrospinal fluid to Serum of pediatric patient with gram-negative bacterial infection before initiation of 10.4 mg/kg/day, iv administered every 8 hrs for 46 days by LS/MS/MS analysis; conditions: human, csf; procedure, shortened: as §2
[4] = Ratio of drug level in cerebrospinal fluid to Serum of pediatric patient with gram-negative bacterial infection assessed as Colistin level at 18 mg/kg/day, iv administered every 8 hrs for 42 days by LS/MS/MS analysis; conditions: human, csf; procedure, shortened: as §2
[5] = Ratio of drug level in cerebrospinal fluid to Serum of pediatric patient with gram-negative bacterial infection before initiation of 18 mg/kg/day, iv administered every 8 hrs for 42 days by LS/MS/MS analysis; conditions: human, csf; procedure, shortened: as §2
[6] = tested on: Serum; assay: Drug level in pediatric patient serum with gram-negative bacterial infection at 10.4 mg/kg/day, iv administered every 8 hrs for 46 days measured after 30 mins by LS/MS/MS analysis; conditions: human, in vivo, 0.5 h
Procedure, shortened: (§3)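 Serum was taken 30 min after the end of the 20-min IV CMS infusion (every 8 h) and stored at −80°C. It underwent acid hydrolysis with 1 M H2SO4 for 15–20 min, neutralisation with 1 M NaOH, and precipitation with acetonitrile containing 0.1% TFA. LC-MS-MS colistin before hydrolysis was subtracted from colistin after hydrolysis to give CMS. Values are means of two days.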

[7] = tested on: Serum; assay: Drug level in pediatric patient serum with gram-negative bacterial infection before initiation of 16 mg/kg/day, iv administered every 8 hrs for 93 days by LS/MS/MS analysis; conditions: human, in vivo; procedure, shortened: as §1
[8] = Ratio of drug level in cerebrospinal fluid to Serum of pediatric patient with gram-negative bacterial infection at 4.8 mg/kg/day, iv administered every 8 hrs for 7 days by LS/MS/MS analysis; conditions: human, csf; procedure, shortened: as §2
[9] = Drug level in pediatric patient cerebrospinal fluid with gram-negative bacterial infection assessed as Colistin level at 10.4 mg/kg/day, iv administered every 8 hrs for 46 days measured after 30 mins by LS/MS/MS analysis; conditions: human, in vivo, 0.5 h
Procedure, shortened: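 Children (1 month to 14 years) received CMS in 30 to 50 ml normal saline by 20-min IV infusion every 8 h. CSF was taken from EVD systems alongside blood, after the end of infusion, and stored at −80°C. It was diluted 1:1 with serum, protein-precipitated, and analysed by LC-MS-MS for colistin A plus B against standards in pH 7.4 phosphate-buffered artificial-CSF Ringer with serum. Values are means of two days; course 1 was sampled once.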

[10] = tested on: Serum; assay: Drug level in pediatric patient serum with gram-negative bacterial infection before initiation of 16 mg/kg/day, iv administered every 8 hrs for 51 days by LS/MS/MS analysis; conditions: human, in vivo; procedure, shortened: as §1
[11] = tested on: Serum; assay: Drug level in pediatric patient serum with gram-negative bacterial infection at 18 mg/kg/day, iv administered every 8 hrs for 42 days measured after 30 mins by LS/MS/MS analysis; conditions: human, in vivo, 0.5 h; procedure, shortened: as §3
[12] = Ratio of drug level in cerebrospinal fluid to Serum of pediatric patient with gram-negative bacterial infection at 10.4 mg/kg/day, iv administered every 8 hrs for 46 days by LS/MS/MS analysis; conditions: human, csf; procedure, shortened: as §2
[13] = tested on: Serum; assay: Drug level in pediatric patient serum with gram-negative bacterial infection before initiation of 4.8 mg/kg/day, iv administered every 8 hrs for 7 days by LS/MS/MS analysis; conditions: human, in vivo; procedure, shortened: as §1
[14] = Ratio of drug level in cerebrospinal fluid to Serum of pediatric patient with gram-negative bacterial infection before initiation of 16 mg/kg/day, iv administered every 8 hrs for 51 days by LS/MS/MS analysis; conditions: human, csf; procedure, shortened: as §2
[15] = tested on: Serum; assay: Drug level in pediatric patient serum with gram-negative bacterial infection assessed as Colistin level at 18 mg/kg/day, iv administered every 8 hrs for 42 days measured after 30 mins by LS/MS/MS analysis; conditions: human, in vivo, 0.5 h
Procedure, shortened: (§4)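 Blood was drawn 30 min after the end of the 20-min IV CMS infusion, given every 8 h. Serum was separated by centrifugation, stored at −80°C, and assayed by LC-MS-MS for colistin A plus B (interday CV <4.4%, accuracy within ±1.9%). Values are means of two sampling days; course 1 was sampled once.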

[16] = Drug level in pediatric patient cerebrospinal fluid with gram-negative bacterial infection at 10.4 mg/kg/day, iv administered every 8 hrs for 46 days measured after 30 mins by LS/MS/MS analysis; conditions: human, in vivo, 0.5 h
Procedure, shortened: (§5)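 CMS was given by 20-min IV infusion in saline every 8 h, and CSF was taken from EVD systems after the end of infusion. The CSF–serum 1:1 mix was treated with 1 M H2SO4 for 15–20 min, then 1 M NaOH, then acetonitrile with 0.1% TFA. CMS was calculated as colistin after hydrolysis minus colistin before hydrolysis, by LC-MS-MS, with CMS controls of 0.25–18.5 μg/ml. Values are means of two days; course 1 was sampled once.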

[17] = Drug level in pediatric patient cerebrospinal fluid with gram-negative bacterial infection before initiation of 16 mg/kg/day, iv administered every 8 hrs for 51 days by LS/MS/MS analysis; conditions: human, in vivo; procedure, shortened: as §1
[18] = Drug level in pediatric patient cerebrospinal fluid with gram-negative bacterial infection at 18 mg/kg/day, iv administered every 8 hrs for 42 days measured after 30 mins by LS/MS/MS analysis; conditions: human, in vivo, 0.5 h; procedure, shortened: as §5
[19] = tested on: Serum; assay: Drug level in pediatric patient serum with gram-negative bacterial infection assessed as Colistin level at 10.4 mg/kg/day, iv administered every 8 hrs for 46 days measured after 30 mins by LS/MS/MS analysis; conditions: human, in vivo, 0.5 h; procedure, shortened: as §4
[20] = Ratio of drug level in cerebrospinal fluid to Serum of pediatric patient with gram-negative bacterial infection assessed as Colistin level at 10.4 mg/kg/day, iv administered every 8 hrs for 46 days by LS/MS/MS analysis; conditions: human, csf; procedure, shortened: as §2
[21] = Drug level in pediatric patient cerebrospinal fluid with gram-negative bacterial infection before initiation of 18 mg/kg/day, iv administered every 8 hrs for 42 days by LS/MS/MS analysis; conditions: human, in vivo; procedure, shortened: as §1
[22] = Drug level in pediatric patient cerebrospinal fluid with gram-negative bacterial infection at 16 mg/kg/day, iv administered every 8 hrs for 93 days measured after 30 mins by LS/MS/MS analysis; conditions: human, in vivo, 0.5 h; procedure, shortened: as §5

Drug uptake [1]: 0.03 µg/mL
Ratio [2]: 3.1%
Ratio [3]: 3.1%
Ratio [4]: 3.2%
Ratio [5]: 0.6%
Drug uptake [6]: 7.9 µg/mL
Drug uptake [7]: 0.75 µg/mL
Ratio [8]: 2%
Drug uptake [9]: 0.05 µg/mL
Drug uptake [10]: 0.93 µg/mL
Drug uptake [11]: 7.98 µg/mL
Ratio [12]: 0.2%
Drug uptake [13]: 0.28 µg/mL
Ratio [14]: 9.9%
Drug uptake [15]: 2.2 µg/mL
Drug uptake [16]: 0.02 µg/mL
Drug uptake [17]: 0.09 µg/mL
Drug uptake [18]: 0.03 µg/mL
Drug uptake [19]: 1.46 µg/mL
Ratio [20]: 3.4%
Drug uptake [21]: 0.04 µg/mL
Drug uptake [22]: 0.26 µg/mL
Sequence: COLISTIN
